Compound activity deposited in PubChem by The Scripps Research Institute Molecular Screening Center.
SIAE inh: human SIAE inhibitors, primary screen, biochemical, fluorescence polarization, FP-Rh probe, 1536-well HTS | Sialate O-acetylesterase (Homo sapiens), Q9HAT2 | SIAE FP-Rh probe binding | inhibition, % at 9.66 µM | 0.69% of 370,000 active | AID 1053197, 2014;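 active = inhibition above a cutoff: mean of compounds within the control limits plus 3 SD of those, cut at about 17% in these data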;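 also: 0% = plate median of compound wells and 100% = probe without SIAE protein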
TCR-CD3 inh: inhibitors of human TCR-CD3 interaction, primary screen, biochemical, fluorescence, TAMRA-labeled TCR probe. AID 651800, 2012. inhibition, % at 9.4 µM. T-cell receptor (TCR). 0.37% of 360,000 active; in the data active = inhibition above about 19%;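 also: recombinant mutant TCR 2C K166C tagged with TAMRA read by polarization; 0% = receptor in buffer alone and 100% = receptor with positive control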
PRMT1 inh: PRMT1 methyltransferase inhibitors, primary screen, biochemical, fluorescence polarization; Protein arginine N-methyltransferase 1 (Homo sapiens), Q99873; 1.3% of 370,000 active; inhibition, % at 2.79 µM; recombinant PRMT1, activity-based probe fluorescence polarization;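 active = inhibition above about 21% made by adding two undisclosed values, limit read from the data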
mABHD4 FP: ABHD4 inhibitors, primary screen, biochemical, fluorescence polarization, mouse; purified mABHD4, FP-Rh probe fluorescence polarization; inhibition, % at 8.92 µM; (Lyso)-N-acylphosphatidylethanolamine lipase (Mus musculus), Q8VD66; 0.54% of 370,000 active;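 active = inhibition exceeding the mean over every tested compound plus 3 SD, cut at about 30% in these data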;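 also: 0% = plate median of compound wells and 100% = S159A mutant with DMSO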
Target sequence (Q8VD66 whole entry, looked up): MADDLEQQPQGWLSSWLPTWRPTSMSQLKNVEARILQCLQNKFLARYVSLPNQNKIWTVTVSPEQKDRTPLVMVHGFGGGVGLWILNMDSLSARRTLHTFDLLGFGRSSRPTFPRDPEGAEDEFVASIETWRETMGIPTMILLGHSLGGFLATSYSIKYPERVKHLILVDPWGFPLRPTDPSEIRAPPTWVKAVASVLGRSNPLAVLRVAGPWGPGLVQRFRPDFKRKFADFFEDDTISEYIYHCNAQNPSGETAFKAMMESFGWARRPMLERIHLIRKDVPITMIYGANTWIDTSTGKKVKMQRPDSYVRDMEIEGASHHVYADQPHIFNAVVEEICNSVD
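Test system: mouse ABHD4 enzyme, wild type. Reagent: FP-Rh fluorescent activity-based probe, added after compound pre-incubation. Timing: pre-incubation 45 min, probe exposure 60 min, at 25 °C. Technique: FP readout, ex 525 nm / em 598 nm. Benchmarks: high control S159A mutant with DMSO, low control median of compound wells.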
HTRA1 inh: HTRA1 serine protease inhibitors, primary screen, biochemical, fluorescence polarization, HTS; AID 504803, 2011; inhibition, % at 5.96 µM; recombinant HTRA1, FP-rhodamine activity-based probe; Q92743; 0.5% of 340,000 active; in the data active = inhibition above about 36%;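 also: 0% = enzyme with DMSO and 100% = wells lacking enzyme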
PRMT1 inh conf: PRMT1 methyltransferase inhibitors, confirmation, biochemical, fluorescence polarization, triplicate | 42% of 3,300 active | AID 687036, 2013 | shares compounds with PRMT1 inh | inhibition, % at 2.79 µM | recombinant His-PRMT1, activity-based probe fluorescence polarization;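 active = mean inhibition across replicates above the hit cutoff derived for the earlier primary screen, cut at about 22% in these data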
An asterisk follows results filed as active; / = no result shown. The list is not random: actives were taken first. Their share in the collection is about 2.6%.

SMILES | SIAE inh | TCR-CD3 inh | PRMT1 inh | mABHD4 FP | HTRA1 inh | PRMT1 inh conf
Cc1c(C(=O)O)nn(-c2cccc(C(F)(F)F)c2)c(=O)c1C#N | -6 | 9 | 29* | -16 | 5 | 0
CN(CCO)c1cc(Sc2nc3ccccc3s2)c2nonc2c1[N+](=O)[O-] | 7 | -4 | 90* | 22 | 7 | 89*
CCOC(=O)NC[C@@]1(C(=O)OC)CC(=O)N(Cc2ccc(Cl)cc2)[C@@H]1c1ccc(OC)cc1 | 5 | / | -4 | 0 | / | /
Cc1cc(C)n2nc(N)c(N=Nc3cccc(Cl)c3)c2n1 | -6 | -4 | 58* | -3 | 0 | 0
CC(C)CNc1cccc2c1S(=O)(=O)N(Cc1cn(Cc3cccc(C(F)(F)F)c3)nn1)Cc1ccccc1O2 | 3 | / | 2 | -1 | / | /
Nc1cccc([N+](=O)[O-])c1 | 4 | 1 | 2 | 7 | 8 | /
C[N+](C)(CCOc1ccccc1)Cc1ccccc1 | 9 | 7 | 11 | 28 | 4 | /
O=C(O)COc1ccccc1C=NNc1ccc([N+](=O)[O-])cc1S(=O)(=O)Nc1ccc(Cl)cc1 | -12 | -2 | 13 | 5 | -45 | /
O=C(c1ccc(F)cc1F)N1CCC(Oc2cccnc2)CC1 | -2 | / | -8 | -1 | / | /
NC(=O)CC(NC(=O)c1ccccc1)c1ccc(N2CCN(c3ccccc3)CC2)c([N+](=O)[O-])c1 (stereo not given) | -6 | -2 | -1 | -3 | 12 | /
O=C(CN1C(=O)CC(c2ccco2)Sc2ccccc21)NCc1ccc2c(c1)OCO2 (stereo not given) | / | / | / | / | 3 | /
C=CCn1c(SCC(C)=O)nc2scc(-c3ccc(C)o3)c2c1=O | -4 | -6 | 25* | 1 | -6 | 10
Cc1ccc(/C=C2\SC(=S)N(NS(=O)(=O)c3ccc(C)cc3)C2=O)cc1 | -10 | 8 | 0 | 1 | -2 | /
COc1cccc(/C=N/n2c(-c3cccs3)n[nH]c2=S)c1 | 1 | 0 | 28* | -5 | -14 | 20
CC1CCN(S(=O)(=O)c2ccc3c(c2)N(C)C(=O)CC(=O)N3C)CC1 | -4 | 7 | 47* | 1 | 9 | 44*
Cn1c(N)c(C(=O)COC(=O)c2nc(Cl)ccc2Cl)c(=O)n(C)c1=O | 1 | 7 | -1 | -4 | 2 | /
COc1ccc2c(c1)C1C=CCC1C(c1cc3c(cc1Br)OCO3)N2 (stereo not given) | 5 | 2 | 6 | 8 | 32 | /
CCN=C1S/C(=C/c2cc(C)n(-c3ccc(Cl)cc3F)c2C)C(=O)N1CC | 5 | / | 2 | -11 | / | /
C[C@@H]1C=C(C(=O)NCc2nc3ccccc3[nH]2)O[C@H](OCCCCO)C1 | 5 | -3 | 47* | 9 | 5 | 33*
CCOC(=O)C1(Cc2ccccc2)CCN(Cc2cccc(C#N)c2)CC1 | 3 | / | 2 | 7 | / | /
COc1ccc(NC(=S)NNS(=O)(=O)c2ccc3ccccc3c2)c(OC)c1 | 3 | -3 | 27* | 10 | 1 | 13
O=C(O)Cn1cnc2c(oc3ccccc32)c1=O | -8 | 6 | -3 | -8 | 8 | /
CN1/C(=C/C(=O)c2ccc(Cl)cc2)Sc2cc3c(cc21)OCO3 | 0 | 5 | 33* | 7 | 4 | 3
CC(=O)c1ccc(N2Cc3ccccc3C2=NC(=O)c2cccs2)cc1 | -6 | 7 | -2 | 0 | 5 | /
O=C1c2[nH]nc(-c3ccccc3)c2C(c2ccc(F)cc2)N1Cc1ccccc1 (stereo not given) | -10 | 5 | 14 | -27 | / | /
SMILES | SIAE inh | TCR-CD3 inh | PRMT1 inh | mABHD4 FP | HTRA1 inh | PRMT1 inh conf
O=C(CCCc1nc2ccccc2s1)N1CCN(c2ccccc2F)CC1 | 4 | 5 | -6 | -1 | -4 | /
CCc1ccc(-c2csc3[n+]2CCN3C(C)=O)cc1 | 2 | 7 | 72* | -13 | -3 | 46*
O=c1sc(/C=N/Nc2ccccc2)c(Cl)n1Cc1ccccc1 | 4 | 5 | 59* | 3 | -7 | 6
CC(C)Cn1c(N)c(C(=O)CSc2ncccn2)c(=O)n(C)c1=O | -6 | -7 | 58* | -6 | -5 | 4
CCC(C)(C)NC(=O)c1cc(S(=O)(=O)N2CCc3ccccc32)cn1C | -4 | -1 | 26* | -5 | 7 | 4
Cc1ccc(N2C(=O)C3C4C=CC(CNC(=S)Nc5ccc(F)cc5)(O4)C3C2=O)cc1 (stereo not given) | 3 | -2 | 80* | 1 | -8 | 41*
COC(=O)C1=C(C(=O)OC)[C@@]2([C@@H](Cc3ccc(C)cc3)Nc3ccccc3)C=C[C@@H]1O2 | 9 | / | 12 | -1 | / | /
O=C(CSc1ccccn1)c1ccc(F)cc1 | -3 | 5 | 27* | 0 | -3 | 24*
CCOC(=O)N1C(=O)C[C@](Sc2ccc(OC)cc2)(C(=O)N(C)C)[C@H]1c1ccc(OC)cc1 | 2 | / | 46* | 0 | / | 37*
Cc1nc2scc(-c3ccccc3)c2c(=O)n1N=C1C=CC(=O)C=C1 | 16 | -1 | 90* | 10 | / | 94*
O=C(O)CC(=O)NC12CC3CC(CC(C3)C1)C2 | 0 | 3 | 3 | 2 | 2 | /
O=C(CC(c1ccco1)S(=O)(=O)c1ccccc1)c1ccc(F)cc1 (stereo not given) | 12 | 0 | 28* | 12 | -1 | 22*
O=C(O)COc1ccc(Br)cc1C(c1c(C(=O)O)[nH]c2ccccc12)c1c(C(=O)O)[nH]c2ccccc12 | / | / | / | / | 1 | /
O=c1[nH]c2c(s1)C(c1ccco1)C1C3CCC(C3)C1S2 (stereo not given) | 10 | -5 | 39* | 15 | -10 | 20
CC1(C)CC(CC(=O)NNc2nc(-c3ccccc3)cs2)C(=O)O1 (stereo not given) | 2 | 8 | 6 | 3 | 1 | /
Cc1cccc(-c2nnc(SCC(=O)Nc3ccc(-c4nc5ccc(C)cc5s4)cc3)n2Cc2ccco2)c1 | -21 | / | 41* | -22 | / | 1
O=C1C=CC(=O)N1CCNc1ncc(C(F)(F)F)cc1Cl | 4 | -5 | 92* | 9 | -3 | 90*
O=C(N/N=C/c1cn(-c2ccccc2)nc1-c1cc2ccccc2o1)c1ccccc1Br | 1 | -1 | 3 | -17 | -42 | /
N#CC1=C(N)NC(=S)C(C(N)=O)C1c1ccc(Cl)cc1Cl (stereo not given) | 6 | 1 | 72* | 1 | -1 | 34*
Cc1[nH]c2ccc(-c3n[nH]c(=S)n3-c3ccc(Br)cc3)cc2c1C | -2 | 6 | 26* | -3 | -7 | 10
